{"data": "Experimental data pooled from the literature", "YES1": "Tyrosine-protein kinase Yes (YES1, Homo sapiens, UniProt P07947)", "note": "Lines come from different studies, so protocols differ."}
{"Structure (SMILES)": "CC(C)(C)C(=O)c1sc(NC2CCCCC2)nc1N", "target": "YES1", "observed": "enzyme activity", "mode": "inhibitor", "concentration": "10 µM", "endpoint": "remaining activity", "result": "109%"}
{"Structure (SMILES)": "Cc1ccc(Nc2nccc(N(C)c3ccc4c(C)n(C)nc4c3)n2)cc1S(N)(=O)=O", "target": "YES1", "observed": "cell-free assay", "concentration": "0.5 µM", "endpoint": "remaining signal", "result": "52.6%"}
{"Structure (SMILES)": "CO[C@@H](C)c1c(Nc2ccc([C@H](N(C)C(=O)C3CCS(=O)(=O)CC3)C(F)(F)F)cc2)cnc2cc(Cl)nn12", "target": "YES1", "observed": "cell-free assay", "method": "competition with immobilised ligand", "concentration": "1 µM", "endpoint": "remaining binding", "result": "99%"}
{"Structure (SMILES)": "CCOc1cc(-c2nncn2C)ccc1Nc1ncc2cc(C)nc(NCC(C)(C)C)c2n1", "target": "YES1", "observed": "enzyme activity", "mode": "inhibitor", "method": "FRET", "concentration": "1 µM", "endpoint": "inhibition", "result": "22%"}
{"Structure (SMILES)": "N#CC1(c2ccccn2)CCN(Cc2cc(C(=O)N3CCCC3)c(=O)n3ccccc23)CC1", "target": "YES1", "observed": "cell-free assay", "method": "competition with immobilised ligand", "concentration": "1 µM", "endpoint": "remaining binding", "result": "84%"}
{"Structure (SMILES)": "c1ccc(CNc2nc(N3CCOc4ccccc43)nc3c2CCCC3)cc1", "target": "YES1", "observed": "target engagement in cells", "mode": "inhibitor", "method": "chemoproteomics", "concentration": "20 mM", "endpoint": "inhibition", "result": "-4.3%"}
{"Structure (SMILES)": "CCC(=O)N[C@H]1CC[C@@H](C(=O)N(C)c2ccc(-c3nc4ccccc4o3)cc2)C1", "target": "YES1", "observed": "cell-free assay", "method": "competition with immobilised ligand", "concentration": "1 µM", "endpoint": "remaining binding", "result": "82%"}
{"Structure (SMILES)": "CNC(=O)c1cc(Oc2ccc(NC(=O)Nc3ccc(Cl)c(C(F)(F)F)c3)cc2)ccn1", "target": "YES1", "observed": "cell-free assay", "concentration": "0.5 µM", "endpoint": "remaining signal", "result": "82.8%"}
{"Structure (SMILES)": "CN1CC(Oc2cnc(C#N)cc2-c2ccn3nc(NC(=O)C4CC4)cc3c2)C1", "target": "YES1", "observed": "enzyme activity", "mode": "inhibitor", "concentration": "1 µM", "endpoint": "inhibition", "result": "86%"}
{"Structure (SMILES)": "CC(=O)c1c(NS(C)(=O)=O)c2cc(-c3ccc(Cl)cc3)c(-c3ccc(Cl)cc3Cl)nc2n(C)c1=O", "target": "YES1", "observed": "cell-free assay", "method": "competition with immobilised ligand", "concentration": "1 µM", "endpoint": "remaining binding", "result": "96%"}
{"Structure (SMILES)": "Cc1ccc(C(=O)NCc2ccsc2)cc1C#Cc1cn(C(C)C)c2ncnc(N)c12", "target": "YES1", "observed": "enzyme activity", "mode": "inhibitor", "concentration": "1 µM", "endpoint": "activity vs control", "result": "2%"}
{"Structure (SMILES)": "Cn1c(=O)n(-c2ccc(C(C)(C)C#N)cc2)c2c3cc(-c4cnc5ccccc5c4)ccc3ncc21", "target": "YES1", "observed": "enzyme activity", "mode": "inhibitor", "concentration": "10 µM", "endpoint": "remaining activity", "result": "69%"}
{"Structure (SMILES)": "CCCOc1ccc(OC)c(F)c1C(=O)c1ccc(C(=O)N[C@@H]2CNC[C@H]2NC(=O)c2ccc3[nH]ncc3c2)cc1", "target": "YES1", "observed": "enzyme activity", "mode": "inhibitor", "concentration": "10 µM", "endpoint": "remaining activity", "result": "41%"}
{"Structure (SMILES)": "FC(F)(F)Oc1cccc(-c2cnc3ccc(-c4ccncc4)nn23)c1", "target": "YES1", "observed": "enzyme activity", "mode": "inhibitor", "method": "radiometric", "concentration": "5 µM", "endpoint": "activity vs control", "result": "77%"}
{"Structure (SMILES)": "COc1cccc2c(NCc3ccccc3)nc(-n3c(N)nc4ccccc43)nc12", "target": "YES1", "observed": "target engagement in cells", "mode": "inhibitor", "method": "chemoproteomics", "concentration": "20 mM", "endpoint": "inhibition", "result": "-2.4%"}
{"Structure (SMILES)": "COc1cc(/C=C/C(=O)CC(=O)/C=C/c2ccc(O)c(OC)c2)ccc1O", "target": "YES1", "observed": "enzyme activity", "mode": "inhibitor", "concentration": "1 µM", "endpoint": "activity vs control", "result": "62%"}
{"Structure (SMILES)": "FC(F)c1nc2ccccc2n1-c1nc(N2CCOCC2)nc(N2CCOCC2)n1", "target": "YES1", "observed": "enzyme activity", "mode": "inhibitor", "concentration": "10 µM", "endpoint": "remaining activity", "result": "72%"}
{"Structure (SMILES)": "COCCOc1nc(-c2ccc(Cl)nc2)nc2c1CN(C(=O)c1ncn3ccccc13)CC2", "target": "YES1", "observed": "cell-free assay", "method": "competition with immobilised ligand", "concentration": "0.1 µM", "endpoint": "remaining binding", "result": "100%"}
{"Structure (SMILES)": "CC/C(=N\\NC(=O)NCc1cccc(O)c1)c1ccc(O)c(C)c1O", "target": "Tyrosine-protein kinase Yes (YES1, Homo sapiens, UniProt P07947, T348I)", "observed": "enzyme activity", "mode": "inhibitor", "concentration": "0.1 µM", "endpoint": "inhibition", "result": "6.2%"}
{"Structure (SMILES)": "Cc1ccc(NC(=O)c2ccc(C)c(C(F)(F)F)c2)cc1C#Cc1nn(C2CCC(O)CC2)c2ncnc(N)c12 (stereo not shown)", "target": "YES1", "observed": "cell-free assay", "concentration": "10 µM", "endpoint": "remaining signal", "result": "0%"}
{"Structure (SMILES)": "Nc1ncnc2occ(-c3ccc(NC(=O)Nc4cc(C(F)(F)F)ccc4F)cc3)c12", "target": "YES1", "observed": "cell-free assay", "concentration": "20 µM", "endpoint": "remaining signal", "result": "2.9%"}
{"Structure (SMILES)": "O=C(Nc1cnn(-c2csc(C(=O)NC3COC3)c2)c1)Nc1c(F)cccc1Cl", "target": "YES1", "observed": "enzyme activity", "mode": "inhibitor", "concentration": "5 µM", "endpoint": "remaining activity", "result": "91%"}
{"Structure (SMILES)": "COc1cc(Nc2cnc(C#N)c(O[C@H](C)CN(C)C)n2)ncc1-c1cnn(C)c1", "target": "YES1", "observed": "enzyme activity", "mode": "inhibitor", "method": "radiometric", "concentration": "1 µM", "endpoint": "remaining activity", "result": "93%"}
{"Structure (SMILES)": "CN(c1ncccc1CNc1nc(Nc2ccc3c(c2)CC(=O)N3)ncc1C(F)(F)F)S(C)(=O)=O", "target": "YES1", "observed": "enzyme activity", "mode": "inhibitor", "concentration": "1 µM", "endpoint": "inhibition", "result": "51.6%"}
{"Structure (SMILES)": "O=C(Nc1cnn(-c2csc(C(=O)NC3COC3)c2)c1)Nc1ccccc1Cl", "target": "YES1", "observed": "enzyme activity", "mode": "inhibitor", "concentration": "5 µM", "endpoint": "remaining activity", "result": "96.5%"}
{"Structure (SMILES)": "CS(=O)(=O)N1CCCC(NC(=O)[C@H](CCC2CCCCC2)NC(=O)c2ccc(CNC(=O)c3cnc4ccccn34)cc2)C1 (stereo partly shown)", "target": "YES1", "observed": "cell-free assay", "method": "competition with immobilised ligand", "concentration": "0.1 µM", "endpoint": "remaining binding", "result": "88%"}
{"Structure (SMILES)": "O=c1cc(-c2cccc3c2Sc2ccccc2S3)oc(N2CCOCC2)c1", "target": "YES1", "observed": "enzyme activity", "mode": "inhibitor", "concentration": "0.5 µM", "endpoint": "remaining activity", "result": "89.4%"}
{"Structure (SMILES)": "C[C@@H](c1cccc(C#N)c1)n1cc(Cl)cc(C(N)=O)c1=N", "target": "YES1", "observed": "cell-free assay", "method": "competition with immobilised ligand", "concentration": "1 µM", "endpoint": "remaining binding", "result": "93%"}
{"Structure (SMILES)": "COc1cc2ncnc(Nc3ccc(Oc4ccccc4)cc3C)c2cc1OC", "target": "YES1", "observed": "enzyme activity", "mode": "inhibitor", "concentration": "1 µM", "endpoint": "inhibition", "result": "99%"}
{"Structure (SMILES)": "O=C(O)[C@@H]1[C@@H](Cn2nnc3ccccc3c2=O)CC[C@H]1C(=O)c1ccc(OCCC2CCOCC2)cc1", "target": "YES1", "observed": "cell-free assay", "method": "competition with immobilised ligand", "concentration": "1 µM", "endpoint": "remaining binding", "result": "100%"}
{"Structure (SMILES)": "CC(C)(C)c1nc(-c2cccc(NS(=O)(=O)c3c(F)cccc3F)c2F)c(-c2ccnc(N)n2)s1", "target": "YES1", "observed": "enzyme activity", "mode": "inhibitor", "method": "radiometric", "concentration": "1 µM", "endpoint": "remaining activity", "result": "105%"}
